Calls of active or inactive are those of the source. The calls are words filed in the database; no cut-off is given here.
Columns and labels:
[1] = AUC (0 to infinity) in CD-1 mouse plasma at 10 mg/kg, ip by UPLC analysis; assay type: ADME, organism-based; design: dose 10 mg/kg, route intraperitoneal, time infinity
Procedure, shortened: (§1)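 Male CD-1 mice, 6–7 weeks old, about 30 g, fed and watered ad libitum. Single dose of 10 mg/kg ip or 25 mg/kg sc, given as 100 μL formulation; n = 3 per time point per route. At set times, blood was taken by cardiac puncture with heparinized syringes and spun to plasma. Brains were harvested after transcardiac saline perfusion, weighed and flash-frozen. Brain levels are in pmol/mg tissue.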

[2] = AUC (0 to infinity) in CD-1 mouse brain assessed per mg tissue at 10 mg/kg, ip by UPLC analysis; assay type: ADME, organism-based; design: dose 10 mg/kg, route intraperitoneal, time infinity; details: in vivo; procedure, shortened: as §1
[3] = AUC (0 to infinity) in CD-1 mouse plasma at 25 mg/kg, sc by UPLC analysis; assay type: ADME, organism-based; design: dose 25 mg/kg, route subcutaneous, time infinity; procedure, shortened: as §1
[4] = AUC (0 to infinity) in CD-1 mouse brain assessed per mg tissue at 25 mg/kg, sc by UPLC analysis; assay type: ADME, organism-based; design: dose 25 mg/kg, route subcutaneous, time infinity; details: in vivo; procedure, shortened: as §1
[5] = Ratio of AUC (0 to infinity) in brain to plasma in CD-1 mouse at 10 mg/kg, ip by UPLC analysis; assay type: ADME, organism-based; details: read-out: Ratio AUC
Procedure, shortened: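 Male CD-1 mice (6–7 weeks, about 30 g) received one dose: 10 mg/kg ip or 25 mg/kg sc, with n = 3 per time point per route. At set times, plasma came from heparinized cardiac-puncture blood. Brain was taken after transcardiac saline perfusion, weighed and flash-frozen. Brain levels were in pmol/mg tissue, plasma in μM. Value is AUCbrain/AUCplasma.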

[6] = AUC (0 to last) in CD-1 mouse brain assessed per mg tissue at 25 mg/kg, sc by UPLC analysis; assay type: ADME, organism-based; details: in vivo; procedure, shortened: as §1
[7] = Primary phase half life in CD-1 mouse brain at 10 mg/kg, ip by UPLC analysis; assay type: ADME, organism-based; details: read-out: alphat1/2; procedure, shortened: as §1
[8] = molecular target: T1, Disintegrin and metalloproteinase domain-containing protein 10 (Homo sapiens, UniProt O14672); experiment: Inhibition of recombinant human C-terminal His10-tagged ADAM10 (Thr214 to Glu672 residues) expressed in baculovirus infected Sf21 cells using McaKPLGL-Dpa-AR-NH2 as substrate by fluorescence spectrophotometric method
T1 sequence (O14672 whole entry): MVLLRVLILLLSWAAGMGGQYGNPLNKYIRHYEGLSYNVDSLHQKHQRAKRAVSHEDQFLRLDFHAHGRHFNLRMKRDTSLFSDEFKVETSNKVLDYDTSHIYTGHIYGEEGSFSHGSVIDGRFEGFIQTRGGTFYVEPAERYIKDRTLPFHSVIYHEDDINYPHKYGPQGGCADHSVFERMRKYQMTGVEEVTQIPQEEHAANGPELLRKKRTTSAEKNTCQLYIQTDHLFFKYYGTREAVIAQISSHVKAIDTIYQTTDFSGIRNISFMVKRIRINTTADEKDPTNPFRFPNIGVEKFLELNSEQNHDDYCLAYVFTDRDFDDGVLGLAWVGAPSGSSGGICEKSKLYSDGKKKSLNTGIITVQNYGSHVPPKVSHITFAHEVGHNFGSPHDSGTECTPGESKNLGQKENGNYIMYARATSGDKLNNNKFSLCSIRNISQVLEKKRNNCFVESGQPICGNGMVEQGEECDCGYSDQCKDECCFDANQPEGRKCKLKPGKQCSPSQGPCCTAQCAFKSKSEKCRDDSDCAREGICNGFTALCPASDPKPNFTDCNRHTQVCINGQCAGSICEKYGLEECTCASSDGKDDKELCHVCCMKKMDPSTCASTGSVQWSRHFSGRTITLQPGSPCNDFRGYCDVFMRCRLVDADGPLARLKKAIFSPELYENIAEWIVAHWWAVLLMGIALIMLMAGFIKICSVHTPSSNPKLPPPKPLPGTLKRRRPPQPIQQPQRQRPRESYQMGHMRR
Procedure, shortened: (§2)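 Enzymes and their substrates were obtained as in earlier work, and inhibition was run by a previously reported protocol. Ki values were measured in triplicate.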

[9] = molecular target: Disintegrin and metalloproteinase domain-containing protein 17 (Homo sapiens, UniProt P78536); experiment: Inhibition of recombinant human C-terminal His6-tagged ADAM17 (Arg215 to Asn671 residues) expressed in baculovirus infected Sf21 cells using Mca-PLAQAV-Dpa-RSSSR-NH2 as substrate by fluorescence spectrophotometric method; procedure, shortened: as §2
Disintegrin and metalloproteinase domain-containing protein 17, sequence (P78536 whole entry, the tested form may be a part): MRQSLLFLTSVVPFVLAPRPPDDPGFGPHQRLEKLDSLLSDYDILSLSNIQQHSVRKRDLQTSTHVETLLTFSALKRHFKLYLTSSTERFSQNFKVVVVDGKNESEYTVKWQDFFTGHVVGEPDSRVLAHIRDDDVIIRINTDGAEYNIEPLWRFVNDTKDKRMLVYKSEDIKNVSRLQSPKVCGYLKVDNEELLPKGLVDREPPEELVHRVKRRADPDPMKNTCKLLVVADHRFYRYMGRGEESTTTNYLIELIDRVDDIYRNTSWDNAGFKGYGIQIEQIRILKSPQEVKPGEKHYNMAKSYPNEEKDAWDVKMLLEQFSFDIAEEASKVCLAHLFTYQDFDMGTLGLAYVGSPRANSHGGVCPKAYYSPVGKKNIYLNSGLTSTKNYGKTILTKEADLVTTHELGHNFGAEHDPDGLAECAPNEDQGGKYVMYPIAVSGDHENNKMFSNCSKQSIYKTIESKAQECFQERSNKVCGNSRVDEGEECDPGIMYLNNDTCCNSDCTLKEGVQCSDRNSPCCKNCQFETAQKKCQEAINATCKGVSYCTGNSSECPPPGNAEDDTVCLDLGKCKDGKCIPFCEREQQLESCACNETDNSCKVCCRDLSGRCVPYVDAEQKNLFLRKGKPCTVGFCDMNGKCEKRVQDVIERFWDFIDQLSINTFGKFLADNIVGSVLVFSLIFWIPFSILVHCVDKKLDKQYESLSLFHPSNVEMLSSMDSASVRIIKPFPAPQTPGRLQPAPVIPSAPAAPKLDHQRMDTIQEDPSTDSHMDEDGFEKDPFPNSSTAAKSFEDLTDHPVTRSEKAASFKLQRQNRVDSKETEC

Neutrophil collagenase = Neutrophil collagenase (Homo sapiens, UniProt P22894); experiment: Inhibition of recombinant human MMP8 catalytic domain (Phe99 to Gln269 residues) expressed in Escherichia coli using McaKPLGL-Dpa-AR-NH2 as substrate by fluorescence spectrophotometric method; procedure, shortened: as §2
Neutrophil collagenase, sequence (P22894 whole entry, the tested form may be a part): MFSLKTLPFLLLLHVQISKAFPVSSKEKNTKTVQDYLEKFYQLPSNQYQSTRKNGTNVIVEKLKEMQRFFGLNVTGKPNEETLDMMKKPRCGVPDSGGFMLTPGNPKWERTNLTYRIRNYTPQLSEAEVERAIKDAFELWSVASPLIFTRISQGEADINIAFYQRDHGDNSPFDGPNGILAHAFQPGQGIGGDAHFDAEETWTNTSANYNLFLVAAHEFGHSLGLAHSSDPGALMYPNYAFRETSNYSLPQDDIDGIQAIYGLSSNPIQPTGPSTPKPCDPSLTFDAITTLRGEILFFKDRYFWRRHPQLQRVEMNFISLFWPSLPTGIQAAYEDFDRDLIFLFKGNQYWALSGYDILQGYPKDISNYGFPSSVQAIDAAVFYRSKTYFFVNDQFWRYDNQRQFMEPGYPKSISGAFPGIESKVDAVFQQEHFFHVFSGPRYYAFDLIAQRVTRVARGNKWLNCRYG

[10] = Primary phase half life in CD-1 mouse plasma at 25 mg/kg, sc by UPLC analysis; assay type: ADME, organism-based; details: read-out: alphat1/2; procedure, shortened: as §1
[11] = Elimination half life in CD-1 mouse plasma at 25 mg/kg, sc by UPLC analysis; assay type: ADME, organism-based; details: read-out: beta t1/2; procedure, shortened: as §1
[12] = molecular target: Matrix metalloproteinase-9 (Homo sapiens) (UniProt P14780); experiment: Inhibition of recombinant human MMP9 catalytic domain (Phe107 to Pro449 residues) expressed in Escherichia coli using MOCAc-Pro-Leu-Gly-Leu-A2pr(Dnp)-Ala-Arg-NH2 as substrate at 10 uM by fluorescence spectrophotometric method relative to control
Matrix metalloproteinase-9 (Homo sapiens), sequence (P14780 whole entry, the tested form may be a part): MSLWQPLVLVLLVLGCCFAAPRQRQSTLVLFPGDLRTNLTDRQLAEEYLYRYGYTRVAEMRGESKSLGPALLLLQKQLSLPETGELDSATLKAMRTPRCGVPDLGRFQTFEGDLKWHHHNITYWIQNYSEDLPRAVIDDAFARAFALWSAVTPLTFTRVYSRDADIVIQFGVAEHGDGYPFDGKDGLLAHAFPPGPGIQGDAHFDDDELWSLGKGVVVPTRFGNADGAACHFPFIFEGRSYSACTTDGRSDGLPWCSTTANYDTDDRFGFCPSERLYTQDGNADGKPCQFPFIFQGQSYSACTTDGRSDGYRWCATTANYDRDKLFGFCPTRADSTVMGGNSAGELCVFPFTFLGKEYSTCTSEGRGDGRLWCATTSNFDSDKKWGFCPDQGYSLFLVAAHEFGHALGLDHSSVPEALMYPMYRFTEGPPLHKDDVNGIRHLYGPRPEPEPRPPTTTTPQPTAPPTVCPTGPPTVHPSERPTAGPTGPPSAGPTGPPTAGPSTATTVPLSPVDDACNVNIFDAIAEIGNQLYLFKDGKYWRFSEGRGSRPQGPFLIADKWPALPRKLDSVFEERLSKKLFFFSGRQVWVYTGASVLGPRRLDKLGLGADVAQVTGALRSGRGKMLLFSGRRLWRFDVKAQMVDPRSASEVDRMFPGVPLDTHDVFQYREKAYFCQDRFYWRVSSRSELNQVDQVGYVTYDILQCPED
Procedure, shortened: (§3)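 Single inhibitor concentration of 10 μM, reported as percent inhibition. Enzymes and substrates as in earlier work, with inhibition run by a previously reported protocol.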

[13] = molecular target: T2, Matrilysin (Homo sapiens) (UniProt P09237); experiment: Inhibition of recombinant human MMP7 expressed in Escherichia coli using MOCAc-Pro-Leu-Gly-Leu-A2pr(Dnp)-Ala-Arg-NH2 as substrate at 10 uM by fluorescence spectrophotometric method; procedure, shortened: as §3
T2 sequence (whole entry): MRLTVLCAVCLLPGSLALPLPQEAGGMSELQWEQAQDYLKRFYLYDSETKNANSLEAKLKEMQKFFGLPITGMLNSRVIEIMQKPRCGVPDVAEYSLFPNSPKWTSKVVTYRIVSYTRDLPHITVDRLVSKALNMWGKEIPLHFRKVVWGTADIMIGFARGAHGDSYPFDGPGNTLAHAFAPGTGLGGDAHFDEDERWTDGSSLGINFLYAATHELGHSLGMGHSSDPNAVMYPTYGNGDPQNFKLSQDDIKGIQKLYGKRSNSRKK

[14] = molecular target: Stromelysin-1 (Homo sapiens) (UniProt P08254); experiment: Inhibition of recombinant human MMP3 catalytic domain expressed in Escherichia coli at 10 uM using MOCAc-Arg-Pro-LysPro-Val-Glu-Nva-Trp-Arg-Lys(Dnp)-NH2 as substrate by fluorescence spectrophotometric method relative to control; procedure, shortened: as §3
Stromelysin-1 (Homo sapiens), sequence (P08254 100-477 limits assumed): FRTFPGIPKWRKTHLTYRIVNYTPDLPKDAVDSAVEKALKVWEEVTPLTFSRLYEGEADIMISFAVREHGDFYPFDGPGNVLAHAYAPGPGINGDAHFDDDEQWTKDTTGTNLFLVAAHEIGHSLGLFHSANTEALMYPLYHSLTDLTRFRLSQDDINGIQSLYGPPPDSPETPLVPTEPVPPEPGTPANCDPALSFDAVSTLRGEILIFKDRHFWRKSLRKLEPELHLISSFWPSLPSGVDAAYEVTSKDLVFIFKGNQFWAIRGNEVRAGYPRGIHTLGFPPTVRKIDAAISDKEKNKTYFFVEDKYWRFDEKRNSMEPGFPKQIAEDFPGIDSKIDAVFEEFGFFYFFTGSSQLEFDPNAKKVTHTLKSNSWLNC

[15] = molecular target: Macrophage metalloelastase (Homo sapiens, UniProt P39900); experiment: Inhibition of recombinant human MMP12 catalytic domain using Mca-PLGL-DpaAR-NH2 as substrate by fluorescence spectrophotometric method; procedure, shortened: as §2
Macrophage metalloelastase, sequence (P39900 whole entry, the tested form may be a part): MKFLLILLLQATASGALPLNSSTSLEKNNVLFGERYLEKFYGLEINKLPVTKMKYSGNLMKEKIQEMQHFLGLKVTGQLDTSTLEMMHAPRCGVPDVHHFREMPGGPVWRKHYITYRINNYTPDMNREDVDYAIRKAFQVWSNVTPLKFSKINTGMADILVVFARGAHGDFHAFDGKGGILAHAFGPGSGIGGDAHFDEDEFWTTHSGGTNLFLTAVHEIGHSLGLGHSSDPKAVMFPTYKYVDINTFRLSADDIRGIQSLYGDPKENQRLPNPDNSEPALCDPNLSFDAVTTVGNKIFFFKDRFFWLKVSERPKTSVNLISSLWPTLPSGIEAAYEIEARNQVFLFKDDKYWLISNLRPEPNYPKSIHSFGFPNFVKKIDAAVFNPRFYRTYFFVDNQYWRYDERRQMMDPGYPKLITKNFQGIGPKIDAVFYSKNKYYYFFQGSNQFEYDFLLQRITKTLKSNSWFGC

AUC(0-inf) [1]: 3.07 µM·h | AUC [2]: 14 pmol·min/mg | AUC(0-inf) [3]: 18.5 µM·h | AUC [4]: 77 pmol·min/mg | Kp [5]: 0.0761 | AUClast [6]: 51.2 pmol·min | half-life [7]: 28.8 min | Ki [8]: 73 nM | Ki [9]: 900 nM | Ki (Neutrophil collagenase): 8700 nM | half-life [10]: 15.4 min | half-life [11]: 158 min | inhibition [12]: 25% | inhibition [13]: inactive | inhibition [14]: 2% | Ki [15]: 270 nM
SMILES: O=C(NO)[C@H]1C[C@H](OC(=O)N2CCCC2)CC[C@@H]1C(=O)N1CCC(c2ccccc2)CC1

From ChEMBL document CHEMBL4145666, “In Search of Selectivity in Inhibition of ADAM10” (ACS Med Chem Lett, 2018)
